From article PMC9558256 (ACS Omega, 2022)

Tests used:
[1] = test system: P. falciparum resistant strain F32-ART; assay: Antiplasmodial activity; type: cell-based; details: Plasmodium falciparum, F32, read-out: P. falciparum F32ART IC50
Outline: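 Test compounds screened against artemisinin-resistant P. falciparum F32-ART (selected after 144 intermittent, increasing artemisinin doses) by SYBR Green at 1 and 10 μM, in triplicate, in two independent experiments. Compounds giving around or above 50% growth inhibition at 10 μM were retested at four doses, each in triplicate, to derive IC50.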

[2] = Cytotoxicity on RAW 264.7 macrophages; type: cell-based; details: mouse
[3] = test system: L. donovani axenic amastigotes (LV9); assay: In vitro antileishmanial evaluation on axenic amastigotes; type: cell-based; details: Leishmania donovani, read-out: IC50 on the axenic form of L. donovani
[4] = test system: L. donovani intramacrophage amastigote forms (LV9); assay: In vitro antileishmanial evaluation on intramacrophage amastigotes; type: cell-based; details: Leishmania donovani, RAW264.7, 48 h, read-out: L. donovani IC50
Outline: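 RAW 264.7 macrophages were infected with L. donovani LV9 axenic amastigotes at 10 parasites per macrophage. Test compound was added 24 h post-infection for 48 h, with top concentrations set from RAW 264.7 cytotoxicity. Parasite growth reduction was read by SYBR Green incorporation and IC50 derived by regression. Miltefosine served as reference drug.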

[5] = Cytotoxicity on Vero cells; type: cell-based; details: African green monkey
[6] = test system: M. tuberculosis H37Rv; assay: MIC determination by resazurin reduction microplate assay; type: cell-based, Mycobacterium tuberculosis; details: MIC comparison with literature BNF15

| SMILES | IC50 [1] [µM] | CC50 [2] [µM] | IC50 [3] [µM] | IC50 [4] [µM] | CC50 [5] [µM] | fold less active than BNF15 against M. tuberculosis [6] |
| --- | --- | --- | --- | --- | --- | --- |
| CC(C)(C)Nc1oc2c(c1-c1ccc(Cl)cc1)C(=O)c1ccccc1C2=O [Compound 9, 2-(tert-Butylamino)-3-(4-chlorophenyl)naphtho[2,3-b]furan-4,9-dione] | > 10 |  |  |  |  |  |
| CC(C)(C)Nc1oc2c(c1-c1cccc(Br)c1)C(=O)c1ccccc1C2=O [Compound 10, 3-(3-Bromophenyl)-2-(tert-butylamino)naphtho[2,3-b]furan-4,9-dione] | > 10 |  |  |  |  |  |
| COc1cc(-c2c(NC(C)(C)C)oc3c2C(=O)c2ccccc2C3=O)cc(OC)c1OC [Compound 11, 2-(tert-Butylamino)-3-(3,4,5-trimethoxyphenyl)naphtho[2,3-b]furan-4,9-dione] | > 10 |  |  |  |  |  |
| COc1ccc(-c2c(NC(C)(C)C)oc3c2C(=O)c2ccccc2C3=O)cc1OC [Compound 12, 2-(tert-Butylamino)-3-(3,4-dimethoxyphenyl)naphtho[2,3-b]furan-4,9-dione] | > 10 |  |  |  |  |  |
| Cn1ncc2cc(-c3c(NC(C)(C)C)oc4c3C(=O)c3ccccc3C4=O)ccc21 [Compound 13, 2-(tert-Butylamino)-3-(1-methyl-1H-indazol-5-yl)naphtho[2,3-b]furan-4,9-dione] | > 10 |  |  |  |  |  |
| CC(C)(C)Nc1oc2c(c1-c1cc3ccccc3[nH]1)C(=O)c1ccccc1C2=O [Compound 14, 2-(tert-Butylamino)-3-(1H-indol-2-yl)naphtho[2,3-b]furan-4,9-dione] | > 10 |  |  |  |  |  |
| CC(C)(C)Nc1oc2c(c1-c1ccc([N+](=O)[O-])o1)C(=O)c1ccccc1C2=O [Compound 15, 2-(tert-Butylamino)-3-(5-nitrofuran-2-yl)naphtho[2,3-b]furan-4,9-dione] | > 10 |  |  |  |  |  |
| CC(C)(C)Nc1oc2c(c1C1CCN(C(=O)OC(C)(C)C)CC1)C(=O)c1ccccc1C2=O [Compound 16, tert-Butyl 4-(2-(tert-Butylamino)-4,9-dioxo-4,9-dihydronaphtho[2,3-b]furan-3-yl)piperidine-1-carboxylate] | > 10 | 49.2 | < 10 | 6.97 |  |  |
| CC(C)(C)Nc1oc2c(c1C1CCN(Cc3ccccc3)CC1)C(=O)c1ccccc1C2=O [Compound 17, 3-(1-Benzylpiperidin-4-yl)-2-(tert-butylamino)naphtho[2,3-b]furan-4,9-dione] | 2.5 |  |  |  | 86 | about 7 fold |
| O=C1c2ccccc2C(=O)c2c1oc(NC1CCCCC1)c2-c1ccc(Cl)cc1 [Compound 18, 3-(4-Chlorophenyl)-2-(cyclohexylamino)naphtho[2,3-b]furan-4,9-dione] | 11 | 54.2 | < 10 | 9.41 | 50 |  |
| COc1cc(-c2c(NC3CCCCC3)oc3c2C(=O)c2ccccc2C3=O)cc(OC)c1OC [Compound 19, 2-(Cyclohexylamino)-3-(3,4,5-trimethoxyphenyl)naphtho[2,3-b]furan-4,9-dione] | 6 |  |  |  | > 100 |  |
| Cn1ncc2cc(-c3c(NC4CCCCC4)oc4c3C(=O)c3ccccc3C4=O)ccc21 [Compound 20, 2-(Cyclohexylamino)-3-(1-methyl-1H-indazol-5-yl)naphtho[2,3-b]furan-4,9-dione] | 10 |  |  |  |  |  |
| O=C1c2ccccc2C(=O)c2c1oc(NC1CCCCC1)c2-c1ccc([N+](=O)[O-])o1 [Compound 21, 2-(Cyclohexylamino)-3-(5-nitrofuran-2-yl)naphtho[2,3-b]furan-4,9-dione] | > 10 |  |  |  |  |  |
| O=C1c2ccccc2C(=O)c2c1oc(NC1CCCCC1)c2C1CCN(Cc2ccccc2)CC1 [Compound 22, 3-(1-Benzylpiperidin-4-yl)-2-(cyclohexylamino)naphtho[2,3-b]furan-4,9-dione] | 3.6 |  |  |  | 36 |  |
| CCCCNc1oc2c(c1-c1ccc(Cl)cc1)C(=O)c1ccccc1C2=O [Compound 23, 2-(Butylamino)-3-(4-chlorophenyl)naphtho[2,3-b]furan-4,9-dione] | > 10 |  |  |  |  |  |
| CCCCNc1oc2c(c1-c1cc(OC)c(OC)c(OC)c1)C(=O)c1ccccc1C2=O [Compound 24, 2-(Butylamino)-3-(3,4,5-trimethoxyphenyl)naphtho[2,3-b]furan-4,9-dione] | 9 |  |  |  | > 100 |  |
| CCCCNc1oc2c(c1-c1ccc([N+](=O)[O-])o1)C(=O)c1ccccc1C2=O [Compound 26, 2-(Butylamino)-3-(5-nitrofuran-2-yl)naphtho[2,3-b]furan-4,9-dione] | > 10 |  |  |  |  |  |
| CCCCNc1oc2c(c1C1CCN(Cc3ccccc3)CC1)C(=O)c1ccccc1C2=O [Compound 27, 3-(1-Benzylpiperidin-4-yl)-2-(butylamino)naphtho[2,3-b]furan-4,9-dione] | 4 |  |  |  | 24 |  |
| CC(C)(C)NC=C1C(=O)C(=O)c2ccccc2C1=O [Compound 28, 3-((tert-Butylamino)methylene)naphthalene-1,2,4(3H)-trione] | 1.4 | > 100 | < 10 | 3.5 | > 50 |  |
| CCCCNC=C1C(=O)C(=O)c2ccccc2C1=O [Compound 29, 3-((Butylamino)methylene)naphthalene-1,2,4(3H)-trione] | 1.9 | 46.5 | < 10 | 6.33 | > 50 |  |
| O=C1C(O)=C([C@H]2CC[C@H](c3ccc(Cl)cc3)CC2)C(=O)c2ccccc21 [atovaquone (7), atovaquone, reference compound] | 0.001 | 44 |  | 11.1 | 6 |  |
| O=C1C=C(O)C(=O)c2ccccc21 [lawsone (1), 2-hydroxy-1,4-naphthoquinone, reference compound] | > 10 | 44 |  | 6.27 |  |  |
| CCCCCCCCCCCCCCCCOP(=O)([O-])OCC[N+](C)(C)C [miltefosine, reference compound] |  | 22.6 |  | 1.46 |  |  |
